Shown are actives, neighbours in structure and some others; about 4.1% of the full set was active somewhere.
KCNQ1 block – inhibitors of human KCNQ1 potassium channel; P51787; CHO-K1 KCNQ1, FluxOR thallium flux fluorescence; stronger effect = higher value; B-score at 10 µM; 1.3% of 310,000 active; AID 2642;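 active means compounds whose thallium flux B-score, printed positive for inhibition, exceeds three library SD while starting fluorescence stays within three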;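 further: channel opened by potassium depolarization with thallium stimulus after 20 min compound exposure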
KCNK9 inh – inhibitors of human KCNK9 two-pore domain potassium channel; B-score at 10 µM; AID 488922; 1.2% of 310,000 active; HEK293 KCNK9, FluxOR thallium flux fluorescence; stronger effect = lower value;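 active means ratio B-score over 3 SD below the library mean, with starting fluorescence within 5 SD of its mean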;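 further: negative B-score means less thallium flux so channel inhibition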
hERG rescue – hERG (human) protection from proarrhythmic block; Q12809; CHO-hERG, FluxOR thallium flux, dofetilide IC70 present; activation (rescue from dofetilide block), less the hit threshold, % at 10 µM; 0.51% of 310,000 active; AID 1511;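 active means activation above the mean of controls blocked by dofetilide plus 5 SD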;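 further: thallium influx through hERG after potassium depolarization seen as dye fluorescence rise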
KCNK3 block – human KCNK3 channel inhibition, primary screen. CHO-KCNK3 thallium flux, FluxOR fluorescence; stronger effect = lower value. B-score at 10 µM. 0.84% of 340,000 active;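 active means B-score under library mean minus 4 SD, starting fluorescence ratio at most library mean plus 5 SD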;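 further: more negative B-score means stronger inhibition of thallium flux through KCNK3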
KCNQ1 pot – human KCNQ1 channel potentiation or activation | B-score at 10 µM | CHO-K1 KCNQ1, thallium flux FluxOR fluorescence; stronger effect = higher value | 0.35% of 310,000 active | P51787 | AID 2648;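 active means fluorescence ratio B-score, a plate-corrected score, at least three library SD, with initial intensity B-score within 5 SD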
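assay system = CHO-K1 cells stably expressing KCNQ1 | medium = assay buffer, equal DMSO in all wells | timing = 37 °C overnight plating, 90-min dark dye load, 20-min compound pretreatment | measured by = kinetic FluxOR thallium fluorescence, 10-s 1-Hz baseline, 110-s post-stimulus read | measure = fluorescence change relative to baseline, converted to B score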
KCC2 mod – KCC2 (human) Cl- transport modulation; Q9H2X9; KCC2 cells, thallium flux FluoZin-2 fluorescence; B-score of Tl+ flux slope (higher = more flux/activation; lower = inhibition) at 10 µM; 2.2% of 190,000 active; AID 1456;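 active means thallium flux slope and its plate-corrected score both differing from the plate sample mean at a set confidence after two filtering rounds, in either direction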;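 further: slope of fluorescence scaled to starting intensity during 10 to 20 s after thallium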
KCC2 secondary – confirmation of human KCC2 transport modulators. AID 1713. normalised thallium flux (F/F0 slope) at 10 µM. shares compounds with KCC2 mod. HEK293-KCC2, thallium flux, FluoZin2 fluorescence; stronger effect = higher value. 15% of 3,700 active;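 active means thallium flux slope above the same plate's solvent-only control mean plus 3 SD; inconclusive means the two replicate wells disagree; inactive means no significant difference from solvent-only control wells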
KCC2 bumet counter – bumetanide-insensitive thallium flux in KCC2 cells with ouabain, counter-screen; normalized thallium flux at 10 µM; 49% of 3,700 active; AID 1714; HEK293-KCC2 + bumetanide/ouabain, thallium flux FluoZin2; stronger effect = higher value; shares compounds with KCC2 mod;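 active means thallium entry rate above the same plate's blocked-transporter control wells by more than 3 SD; inconclusive means the two repeat wells disagree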;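 further: raw slope of fluorescence over initial fluorescence between 10 and 20 s after thallium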
KCC2 secondary2 – KCC2 (human) modulation, second secondary assay | shares compounds with KCC2 mod | HEK293-KCC2, thallium flux FluoZin2 fluorescence; actives lie on both sides; F/F0 rise rate, 10–20 s post-thallium | normalized thallium flux at 10 µM | 23% of 3,700 active | AID 1715;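 active means thallium flux slope more than 3 SD above or below the plate's solvent-only control mean, mostly below; inconclusive means the two repeat wells disagreed; inactive means no significant shift from solvent-only controls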;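 further: raw slope with 0.1% DMSO as baseline and bumetanide as block control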
HEK counter1 – acts in parental HEK cells, KCC2 counter-screen. thallium flux rate (normalised fluorescence) at 10 µM. AID 1716. 46% of 3,700 active. HEK293 parental cells, thallium flux FluoZin2, ouabain; baseline-ratio fluorescence slope, 10–20 s after thallium. shares compounds with KCC2 mod;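 active means thallium flux rate significantly above the same plate's solvent-only control wells, beyond their mean plus 3 SD; inconclusive means the two replicate wells gave conflicting results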
KCC2 retest ouab – confirmation of human KCC2 modulators with ouabain. shares compounds with KCC2 mod. HEK293-KCC2, thallium flux FluoZin2 fluorescence; bidirectional: low = inhibitor, high = activator. raw Tl+ flux slope (below DMSO = inhibition, above = activation) at 10 µM. 48% of 3,700 active;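 active means thallium flux slope beyond 3 SD from same-plate DMSO control mean in most replicates, usually higher, sometimes lower; inconclusive means repeat tests gave conflicting results; inactive means no significant difference from controls in most replicates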;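 further: slope of initial-normalized fluorescence between seconds 10 and 20 after thallium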
HEK293 Tl flux2 – acts in parental HEK cells, second KCC2 counter-screen | thallium flux slope at 10 µM | 33% of 3,700 active | shares compounds with KCC2 mod | HEK293 parental, thallium flux FluoZin-2 fluorescence slope;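 active means thallium flux slope above the same plate's solvent-control mean plus 3 SD in both duplicate wells; inconclusive means duplicate wells that disagreed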;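 further: run without ouabain in cells lacking the KCC2 cotransporter; slope of fluorescence scaled to its starting value between 10 and 20 s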
The depositor's hits bear a star; i = inactive; ? = inconclusive; . = no result shown.

SMILES | KCNQ1 block | KCNK9 inh | hERG rescue | KCNK3 block | KCNQ1 pot | KCC2 mod | KCC2 secondary | KCC2 bumet counter | KCC2 secondary2 | HEK counter1 | KCC2 retest ouab | HEK293 Tl flux2
CCn1c(NC(=O)c2ccccc2)nc2ccccc21 | i | i | -5 | i | i | 31* | 0.0063 | 0.018* | 0.032 | 0.016* | ? | 0.016*
COc1ccc(C2c3c(oc4ccc(Cl)cc4c3=O)C(=O)N2CCN2CCOCC2)cc1 (configuration not stated) | i | i | -7 | i | i | 2.3 | . | . | . | . | . | .
O=C(Nc1ccc(Cc2ccncc2)cc1)c1ccc(N2CCOCC2)c([N+](=O)[O-])c1 | i | i | -11 | i | i | -5.9* | 0.0089 | ? | ? | 0.0074 | 0.016* | 0.01
O=C(NC(=S)Nc1cc(C(F)(F)F)ccc1N1CCOCC1)c1ccco1 | i | i | 5.7* | i | i | 89* | 0.022* | 0.11* | 0.039 | ? | 0.076* | 0.026*
Cc1ccccc1CSc1nnc(-c2ccco2)n1Cc1ccco1 | i | i | -11 | i | i | . | . | . | . | . | . | .
CCN(CC(=O)Nc1c(F)cccc1F)C(=O)CCNC(=O)c1ccco1 | . | . | . | i | . | . | . | . | . | . | . | .
Cc1ccc(NC(C#N)c2ccccc2OCc2ccccc2)cc1 (configuration not stated) | i | i | -11 | i | i | -1.9 | . | . | . | . | . | .
COc1ccc(C(=O)N2[C@@H](C(C)C)COc3cc(Br)ccc3S2(=O)=O)cc1 | . | . | . | i | . | . | . | . | . | . | . | .
c1ccc(Cn2c(SCc3nc4ccccc4s3)nnc2-c2ccco2)cc1 | i | i | -21 | i | i | -3.4* | 0.0063 | ? | 0.027* | 0.0053* | ? | 0.0076*
C=CCN(C(=O)CSC1=NC(=O)CN1C(C)=O)c1nc(C)c(-c2ccccc2)s1 | i | i | -15 | i | i | 10* | 0.0076 | 0.023* | 0.036 | 0.022* | 0.03* | 0.019*
COCCNC(=O)CSc1nc2cc(OC)c(OC)cc2c(=O)n1CCc1ccc(S(N)(=O)=O)cc1 | i | i | -22 | i | i | 1.6 | . | . | . | . | . | .
COc1cccc(CN(C(=O)c2cc3ccccc3oc2=O)C2CCS(=O)(=O)C2)c1 (configuration not stated) | i | i | -7 | i | i | . | . | . | . | . | . | .
CC12CCCCN1CCCc1c2[nH]c2ccccc12 (configuration not stated) | i | i | -2 | i | i | 8.2* | ? | 0.0044 | 0.029 | 0.0077 | ? | 0.011
C=CCn1c(=O)[nH]c(=O)c2c(N)c(C(=O)c3ccc(OC)cc3)sc21 | . | . | . | i | . | . | . | . | . | . | . | .
CCOc1ccc(-n2c(SCC)nc3c(c2=O)SCC3)cc1 | i | i | -10 | i | i | -0.045 | . | . | . | . | . | .
Clc1ccc2c(SCC3CO3)c3ccccc3nc2c1 (configuration not stated) | . | . | . | i | . | . | . | . | . | . | . | .
Cn1c(SCc2nc(-c3ccc(Cl)cc3)no2)nnc1-c1ccccc1 | i | i | -10 | i | i | -3.3 | . | . | . | . | . | .
O=C(Nc1ccccc1C(=O)N/N=C/c1ccco1)c1ccc(F)cc1 | i | i | -27 | i | i | 17* | 0.016* | 0.064* | 0.035 | 0.023* | ? | 0.012*
CCCNC(=O)[C@H](C)NC(=O)c1ccc(Br)cc1 | i | i | -11 | i | i | 1.2 | . | . | . | . | . | .
Cn1cc(Cl)c(C(=O)NC(=S)Nc2sc3c(c2C#N)CCCCC3)n1 | i | i | -4 | i | i | 11* | 0.0074 | 0.021* | ? | 0.019* | 0.033* | 0.021*
CC(=O)c1cccc(NC(=S)NC(=O)c2ccc(C)cc2)c1 | i | i | -5 | i | i | 7.2* | 0.0059 | 0.013* | 0.029 | 0.011* | ? | 0.012*
CCn1cnc2scc(-c3ccc(OC)cc3)c2c1=O | i | i | -8 | i | i | . | . | . | . | . | . | .
N#Cc1c(-c2ccccc2)nc(SCc2nc(N)nc(N3CCCCC3)n2)[nH]c1=O | i | i | -6 | i | i | -2.7* | ? | 0.0046 | 0.025* | 0.0059* | 0.012* | ?
COc1ccc2c(c1)sc(=NC(=O)CS(=O)(=O)c1ccc(F)cc1)n2C | i | i | -16 | i | i | . | . | . | . | . | . | .
CC(C)[C@H](NC(=O)c1ccccc1)C(=O)NC1=NCCS1 | . | . | . | i | . | . | . | . | . | . | . | .
SMILES | KCNQ1 block | KCNK9 inh | hERG rescue | KCNK3 block | KCNQ1 pot | KCC2 mod | KCC2 secondary | KCC2 bumet counter | KCC2 secondary2 | HEK counter1 | KCC2 retest ouab | HEK293 Tl flux2
Cc1cccc(-c2c3c(=O)n(C)c(=O)n(C)c3cn2C(C)C)c1 | i | i | -15 | i | i | . | . | . | . | . | . | .
CC(C)CSC1=NSC2=NC(=O)/C(=C\c3cccs3)C(=N)N12 | i | i | -1 | i | 8* | 42* | 0.0097* | 0.089* | 0.066* | 0.067* | 0.075* | 0.045*
CN(CCc1ccccc1)C(=O)c1cccc(NC(=O)Cc2cccc(NC(=O)C3CCCN(C(=O)C4CCCC4)C3)c2)c1 (configuration not stated) | . | . | . | i | . | . | . | . | . | . | . | .
S=c1[nH]nc(-c2ccco2)n1/N=C/c1ccccc1Cl | i | i | -2 | i | i | 10* | 0.012* | 0.036* | 0.037 | 0.018* | 0.041* | 0.012*
COCCCNCC(=O)Nc1ccc(OC(F)(F)F)cc1 | i | i | -1 | i | i | 3.6* | 0.0091 | 0.0062 | 0.03 | 0.0072 | 0.027 | 0.0098
CC(C)(CNC(=O)C1CCN(S(=O)(=O)c2cc([N+](=O)[O-])ccc2Cl)CC1)N1CCOCC1 | . | . | . | i | . | . | . | . | . | . | . | .
Cc1ccc(S(=O)(=O)NN2C(=O)/C(=C/c3cccs3)SC2=S)cc1 | i | i | -6 | i | i | 27* | 0.0062 | 0.053* | 0.05* | 0.045* | 0.051* | 0.043*

Assay outcomes (PubChem BioAssay)
